Results as given in publication PMC2649974 (Proteins, 2009).

Assays:
human PMK [1] = biological target: T1, human PMK (Homo sapiens, UniProt Q15126); assay type: binding; details: for Kd: read-out: Kd in all complexes, binary and ternary complexes, NMR, pH 6.5, 25 °C
T1 sequence (Q15126 1-192): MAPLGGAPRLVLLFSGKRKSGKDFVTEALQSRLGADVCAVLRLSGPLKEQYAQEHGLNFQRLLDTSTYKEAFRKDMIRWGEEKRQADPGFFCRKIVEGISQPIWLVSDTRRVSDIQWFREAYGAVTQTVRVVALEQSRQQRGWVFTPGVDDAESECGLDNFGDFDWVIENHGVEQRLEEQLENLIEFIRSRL
Method in brief: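 Uniformly 15N-labelled His6-tagged human PMK from E. coli BL21(DE3) Rosetta, Ni-purified. Held at 400-600 μM in 20 mM KH2PO4, 5 mM DTT, 10% D2O, 0.02% NaN3, pH 6.5, 25 °C. Mg-ADP (1:1 MgCl2) or M5P added in 100 μM steps to saturation, in either order. Fast-exchange 1H/15N shifts (15N scaled by 6.51) were fitted to a quadratic with total protein and ligand.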

human PMK [2] = biological target: T1, human PMK; details: previously reported Km values; cited from earlier work

For `Nc1ncnc2c1ncn2[C@@H]1O[C@H](COP(=O)(O)OP(=O)(O)O)[C@@H](O)[C@H]1O` [Mg-ADP, ADP], the Kd (human PMK [1]) is listed as 6 to 60 µM and the Km (human PMK [2]) is listed as 47 ± 5 µM.
In the case of `C[C@@](O)(CCOP(=O)(O)O)CC(=O)O` [M5P, mevalonate 5-phosphate], the Kd (human PMK [1]) is given as 6 to 60 µM and the Km (human PMK [2]) is given as 34 ± 3 µM.
For `Nc1ncnc2c1ncn2[C@@H]1O[C@H](COP(=O)(O)OP(=O)(O)NP(=O)(O)O)[C@@H](O)[C@H]1O` [AMP-PNP], the “binding to PMK (in words)” value (human PMK [1]; compared to ATP or ADP, HSQC titration onto Apo-PMK) was “binds only weakly”.
